Measured values from the M2OR odorant receptor database.

Tests used:
Conditions in all cases: stereoisomer not certain
[1] = biological target: T1, UniProt Q8VGJ5
T1 sequence (whole entry): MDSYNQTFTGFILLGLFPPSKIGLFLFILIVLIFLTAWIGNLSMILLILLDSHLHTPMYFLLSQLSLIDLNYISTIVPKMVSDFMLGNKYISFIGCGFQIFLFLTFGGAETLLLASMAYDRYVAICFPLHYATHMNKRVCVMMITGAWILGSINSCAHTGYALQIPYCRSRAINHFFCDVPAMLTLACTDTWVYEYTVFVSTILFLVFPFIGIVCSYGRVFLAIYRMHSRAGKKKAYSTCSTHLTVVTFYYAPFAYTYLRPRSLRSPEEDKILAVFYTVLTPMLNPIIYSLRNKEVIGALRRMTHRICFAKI
Method in brief: (§1)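 Whether a receptor–molecule pair is responsive (active) rests on the original authors' judgment that its measured signal was statistically different from baseline. Pairs without that judgment are non-responsive (inactive). Sources used varied assay methods, commonly transient luciferase assays in mammalian cell lines.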

[2] = biological target: T2, UniProt Q8VGL0
T2 sequence (whole entry): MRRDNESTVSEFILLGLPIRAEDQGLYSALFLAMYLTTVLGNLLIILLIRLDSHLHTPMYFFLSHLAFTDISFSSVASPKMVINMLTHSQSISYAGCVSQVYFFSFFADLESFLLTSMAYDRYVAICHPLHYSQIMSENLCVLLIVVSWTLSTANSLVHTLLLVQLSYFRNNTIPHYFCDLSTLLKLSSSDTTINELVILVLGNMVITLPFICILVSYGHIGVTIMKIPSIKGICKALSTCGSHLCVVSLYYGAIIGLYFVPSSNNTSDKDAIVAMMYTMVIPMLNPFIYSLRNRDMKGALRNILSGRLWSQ
Method in brief: as §1

[3] = biological target: T3, UniProt Q8VGL7
T3 sequence (whole entry): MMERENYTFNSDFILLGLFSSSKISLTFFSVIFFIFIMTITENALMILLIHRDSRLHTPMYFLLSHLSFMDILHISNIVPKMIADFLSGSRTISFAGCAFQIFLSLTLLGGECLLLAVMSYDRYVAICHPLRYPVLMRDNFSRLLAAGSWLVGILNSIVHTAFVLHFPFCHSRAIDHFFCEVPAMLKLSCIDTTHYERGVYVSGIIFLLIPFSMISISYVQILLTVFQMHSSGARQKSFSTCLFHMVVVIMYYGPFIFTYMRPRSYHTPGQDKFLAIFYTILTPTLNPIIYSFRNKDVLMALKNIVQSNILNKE
Method in brief: as §1

[4] = biological target: T4, UniProt Q8VGM2
T4 sequence (whole entry): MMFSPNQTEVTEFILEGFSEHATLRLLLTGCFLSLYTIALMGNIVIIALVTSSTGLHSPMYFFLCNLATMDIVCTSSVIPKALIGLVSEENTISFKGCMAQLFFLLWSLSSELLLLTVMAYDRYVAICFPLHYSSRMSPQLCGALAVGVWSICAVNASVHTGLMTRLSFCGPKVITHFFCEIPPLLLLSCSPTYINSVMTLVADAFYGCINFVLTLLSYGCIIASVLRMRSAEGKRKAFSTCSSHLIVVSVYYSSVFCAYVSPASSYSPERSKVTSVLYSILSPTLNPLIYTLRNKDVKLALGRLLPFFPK
Method in brief: as §1

[5] = biological target: T5, UniProt Q8VGP6
T5 sequence (whole entry): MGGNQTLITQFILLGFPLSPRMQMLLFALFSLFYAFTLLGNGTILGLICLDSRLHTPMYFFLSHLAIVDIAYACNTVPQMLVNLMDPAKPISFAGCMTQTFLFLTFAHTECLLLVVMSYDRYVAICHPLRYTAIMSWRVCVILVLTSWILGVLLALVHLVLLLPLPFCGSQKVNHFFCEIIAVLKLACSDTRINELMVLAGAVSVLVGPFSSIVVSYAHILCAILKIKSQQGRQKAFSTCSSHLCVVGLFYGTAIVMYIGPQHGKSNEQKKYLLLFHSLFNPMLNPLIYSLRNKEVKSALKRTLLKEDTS
Method in brief: as §1

[6] = biological target: T6, UniProt Q8VGQ3
T6 sequence (whole entry): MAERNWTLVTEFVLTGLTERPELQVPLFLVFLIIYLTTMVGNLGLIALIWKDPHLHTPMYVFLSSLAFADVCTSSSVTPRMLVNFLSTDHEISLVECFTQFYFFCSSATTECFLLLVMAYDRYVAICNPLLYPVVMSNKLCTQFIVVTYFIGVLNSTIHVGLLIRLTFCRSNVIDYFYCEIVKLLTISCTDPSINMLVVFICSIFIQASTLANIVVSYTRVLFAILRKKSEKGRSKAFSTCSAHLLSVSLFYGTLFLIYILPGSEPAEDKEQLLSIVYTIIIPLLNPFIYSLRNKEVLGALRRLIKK
Method in brief: as §1

[7] = biological target: T7, UniProt Q8VGT4
T7 sequence (whole entry): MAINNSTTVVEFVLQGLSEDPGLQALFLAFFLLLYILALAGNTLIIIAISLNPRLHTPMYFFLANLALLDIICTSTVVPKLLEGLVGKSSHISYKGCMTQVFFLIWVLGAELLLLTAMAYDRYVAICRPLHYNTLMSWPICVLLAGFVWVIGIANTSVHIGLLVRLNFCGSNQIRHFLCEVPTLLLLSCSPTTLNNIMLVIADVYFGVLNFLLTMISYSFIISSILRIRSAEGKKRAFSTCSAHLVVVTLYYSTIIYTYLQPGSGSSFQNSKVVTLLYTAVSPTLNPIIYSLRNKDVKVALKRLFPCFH
Method in brief: as §1

[8] = biological target: T8, UniProt Q8VGV1
T8 sequence (whole entry): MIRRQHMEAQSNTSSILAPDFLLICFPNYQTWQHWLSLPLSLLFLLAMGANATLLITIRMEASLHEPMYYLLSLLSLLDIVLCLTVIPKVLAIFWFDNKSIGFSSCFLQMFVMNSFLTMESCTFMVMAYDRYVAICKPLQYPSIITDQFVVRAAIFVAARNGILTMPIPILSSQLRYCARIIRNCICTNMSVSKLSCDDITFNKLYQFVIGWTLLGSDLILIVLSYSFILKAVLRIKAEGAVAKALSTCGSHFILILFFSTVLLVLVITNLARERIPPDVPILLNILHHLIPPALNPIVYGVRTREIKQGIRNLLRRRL
Method in brief: as §1

[9] = biological target: T9, UniProt Q8VGX5
T9 sequence (whole entry): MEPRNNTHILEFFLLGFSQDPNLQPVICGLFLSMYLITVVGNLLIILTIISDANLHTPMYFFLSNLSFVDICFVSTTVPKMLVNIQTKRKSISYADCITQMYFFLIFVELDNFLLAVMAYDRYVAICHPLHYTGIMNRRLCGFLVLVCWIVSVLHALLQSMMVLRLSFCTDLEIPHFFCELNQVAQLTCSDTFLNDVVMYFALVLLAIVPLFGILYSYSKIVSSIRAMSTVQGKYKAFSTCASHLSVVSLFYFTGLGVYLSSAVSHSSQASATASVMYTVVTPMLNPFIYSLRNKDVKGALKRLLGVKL
Method in brief: as §1

[10] = biological target: T10, UniProt Q8VGX8
T10 sequence (whole entry): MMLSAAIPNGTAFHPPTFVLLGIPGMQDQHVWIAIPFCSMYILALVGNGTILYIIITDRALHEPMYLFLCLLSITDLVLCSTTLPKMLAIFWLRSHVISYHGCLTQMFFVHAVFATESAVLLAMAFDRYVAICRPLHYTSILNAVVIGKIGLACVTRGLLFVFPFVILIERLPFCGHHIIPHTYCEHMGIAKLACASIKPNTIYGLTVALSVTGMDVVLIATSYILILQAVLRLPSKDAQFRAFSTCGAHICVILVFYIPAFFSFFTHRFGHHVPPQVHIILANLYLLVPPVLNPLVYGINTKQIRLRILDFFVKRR
Method in brief: as §1

[11] = biological target: T11, UniProt Q8VGY6
T11 sequence (whole entry): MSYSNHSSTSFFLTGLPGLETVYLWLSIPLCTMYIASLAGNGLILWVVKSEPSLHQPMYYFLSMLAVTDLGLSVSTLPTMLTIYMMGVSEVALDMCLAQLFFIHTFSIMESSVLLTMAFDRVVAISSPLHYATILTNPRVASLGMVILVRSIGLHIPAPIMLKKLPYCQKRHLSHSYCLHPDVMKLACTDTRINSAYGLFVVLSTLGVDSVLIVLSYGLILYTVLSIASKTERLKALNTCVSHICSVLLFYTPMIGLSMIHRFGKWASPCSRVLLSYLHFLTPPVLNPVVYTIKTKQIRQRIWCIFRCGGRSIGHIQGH
Method in brief: as §1

[12] = biological target: T12, UniProt Q8VGZ2
T12 sequence (whole entry): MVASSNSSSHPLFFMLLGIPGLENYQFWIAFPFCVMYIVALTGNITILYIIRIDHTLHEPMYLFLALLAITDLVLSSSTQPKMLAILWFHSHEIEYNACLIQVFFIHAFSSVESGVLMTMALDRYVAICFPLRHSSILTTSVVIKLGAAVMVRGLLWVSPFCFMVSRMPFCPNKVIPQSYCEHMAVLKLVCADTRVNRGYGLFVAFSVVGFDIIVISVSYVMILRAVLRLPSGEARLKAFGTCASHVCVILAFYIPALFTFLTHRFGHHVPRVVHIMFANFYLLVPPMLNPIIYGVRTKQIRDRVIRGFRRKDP
Method in brief: as §1

[13] = biological target: T13, UniProt Q8VGZ7
T13 sequence (whole entry): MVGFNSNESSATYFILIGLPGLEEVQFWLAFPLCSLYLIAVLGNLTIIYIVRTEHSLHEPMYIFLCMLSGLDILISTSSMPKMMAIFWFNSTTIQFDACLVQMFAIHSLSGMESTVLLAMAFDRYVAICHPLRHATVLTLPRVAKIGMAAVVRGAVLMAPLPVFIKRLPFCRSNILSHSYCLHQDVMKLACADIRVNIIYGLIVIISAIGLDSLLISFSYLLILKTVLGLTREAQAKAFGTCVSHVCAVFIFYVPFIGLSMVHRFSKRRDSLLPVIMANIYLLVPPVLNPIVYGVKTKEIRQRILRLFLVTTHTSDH
Method in brief: as §1

[14] = biological target: T14, UniProt Q8VH10
T14 sequence (whole entry): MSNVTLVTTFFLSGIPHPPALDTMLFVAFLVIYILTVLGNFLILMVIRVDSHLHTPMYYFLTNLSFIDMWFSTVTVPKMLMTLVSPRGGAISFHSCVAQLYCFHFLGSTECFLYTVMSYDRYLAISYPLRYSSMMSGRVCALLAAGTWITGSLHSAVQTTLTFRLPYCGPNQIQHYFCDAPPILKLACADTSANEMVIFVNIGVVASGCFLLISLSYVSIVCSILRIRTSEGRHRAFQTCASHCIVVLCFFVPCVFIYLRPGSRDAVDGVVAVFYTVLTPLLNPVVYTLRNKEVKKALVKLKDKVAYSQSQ
Method in brief: as §1

[15] = biological target: T15, UniProt Q8VH20
T15 sequence (whole entry): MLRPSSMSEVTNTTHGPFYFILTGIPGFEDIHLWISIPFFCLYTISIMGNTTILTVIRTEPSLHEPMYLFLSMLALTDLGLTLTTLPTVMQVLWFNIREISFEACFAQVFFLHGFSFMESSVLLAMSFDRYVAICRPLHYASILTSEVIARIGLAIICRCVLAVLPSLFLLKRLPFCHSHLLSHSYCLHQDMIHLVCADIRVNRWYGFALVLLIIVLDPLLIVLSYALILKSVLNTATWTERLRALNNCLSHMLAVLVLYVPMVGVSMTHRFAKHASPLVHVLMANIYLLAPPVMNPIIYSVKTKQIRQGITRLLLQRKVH
Method in brief: as §1

[16] = biological target: T16, UniProt Q8VGU3
T16 sequence (whole entry): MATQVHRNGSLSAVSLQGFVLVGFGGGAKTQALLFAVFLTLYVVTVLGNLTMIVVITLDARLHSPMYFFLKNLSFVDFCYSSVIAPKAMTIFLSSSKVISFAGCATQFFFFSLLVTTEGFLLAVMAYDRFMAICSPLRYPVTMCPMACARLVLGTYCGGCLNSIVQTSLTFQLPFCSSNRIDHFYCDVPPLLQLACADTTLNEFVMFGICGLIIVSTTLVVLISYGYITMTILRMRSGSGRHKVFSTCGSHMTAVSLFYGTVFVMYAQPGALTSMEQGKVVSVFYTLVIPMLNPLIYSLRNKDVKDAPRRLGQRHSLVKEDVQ
Method in brief: as §1

[17] = biological target: T17, UniProt Q8VGV7
T17 sequence (whole entry): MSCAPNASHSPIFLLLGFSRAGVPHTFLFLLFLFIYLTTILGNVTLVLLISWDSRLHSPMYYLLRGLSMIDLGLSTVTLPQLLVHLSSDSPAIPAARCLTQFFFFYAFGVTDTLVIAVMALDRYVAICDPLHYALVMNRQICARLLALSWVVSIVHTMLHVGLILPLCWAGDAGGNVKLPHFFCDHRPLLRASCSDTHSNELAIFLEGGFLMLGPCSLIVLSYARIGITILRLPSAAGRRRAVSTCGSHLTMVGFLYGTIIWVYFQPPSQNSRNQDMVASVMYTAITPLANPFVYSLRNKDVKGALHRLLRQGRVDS
Method in brief: as §1

[18] = biological target: T18, UniProt Q8VGX3
T18 sequence (whole entry): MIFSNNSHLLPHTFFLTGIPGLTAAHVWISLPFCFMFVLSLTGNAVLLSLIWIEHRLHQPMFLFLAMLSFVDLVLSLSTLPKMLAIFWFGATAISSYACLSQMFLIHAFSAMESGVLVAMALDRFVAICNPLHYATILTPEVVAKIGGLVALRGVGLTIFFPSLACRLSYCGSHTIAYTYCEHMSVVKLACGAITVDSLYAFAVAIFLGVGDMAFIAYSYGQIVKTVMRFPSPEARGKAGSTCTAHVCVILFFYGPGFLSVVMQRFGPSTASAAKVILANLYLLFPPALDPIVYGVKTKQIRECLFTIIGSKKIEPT
Method in brief: as §1

[19] = biological target: T19, UniProt Q8VH16
T19 sequence (whole entry): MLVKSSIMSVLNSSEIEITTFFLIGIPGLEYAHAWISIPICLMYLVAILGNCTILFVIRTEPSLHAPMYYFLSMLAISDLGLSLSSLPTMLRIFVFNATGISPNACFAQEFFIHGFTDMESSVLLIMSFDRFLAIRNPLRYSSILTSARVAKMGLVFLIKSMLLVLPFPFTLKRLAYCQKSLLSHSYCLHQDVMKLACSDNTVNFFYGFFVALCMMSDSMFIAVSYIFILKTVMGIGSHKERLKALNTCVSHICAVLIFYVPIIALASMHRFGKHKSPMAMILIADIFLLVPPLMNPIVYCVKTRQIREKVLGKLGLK
Method in brief: as §1

Measured: odorant receptor agonist call;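 further: active if original authors judged signal statistically different from baseline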

C=CCc1ccccc1
not listed: [16] | [17] | [18] | [19]
inactive: all other assays above

OCc1ccc2c(c1)OCO2
inactive: [2] | [16] | [17] | [18] | [9] | [12] | [13] | [19] | [15]

O=c1cc(O)c2ccccc2o1
inactive: all assays above
